# CHO-K1 Ca antag = counter-screen for M1 antagonists: effect in parental CHO-K1 cells | ATP-induced calcium, Fluo-8 fluorescence | AID 602250 | inhibition, % at 3 µM | 360,000 compounds, 0.6% hits;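 active = inhibition above a per-plate cutoff, the plate's mean sample inhibition plus 3 SD, cut at about 24% in these data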;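 note: 0% = DMSO plus EC80 ATP and 100% = DMSO alone without ATP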
# M1 ag parental = counter-screen for M1 agonists: effect in parental CHO-K1 cells. 360,000 compounds, 0.48% hits. Fluo-8 calcium fluorescence; scaled to maximal ATP response, vehicle zero. activation, % at 3 µM; in the data active = activation above about 15%;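 note: untransfected CHO-K1 host cells lacking M1 receptor as counterscreen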
# OX1R antag-1 = antagonists of human orexin 1 receptor (OX1R) | OX1R-expressing cells, FRET antagonist read-out | 330,000 compounds, 1.8% hits | inhibition, % at 6.6 µM | O43613; in the data active = inhibition mostly above about 38%, no sharp cut-off; inactive = mostly below about 40%;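 note: 0% = agonist challenge alone and 100% = reference antagonist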
# Target sequence (O43613 whole entry, looked up): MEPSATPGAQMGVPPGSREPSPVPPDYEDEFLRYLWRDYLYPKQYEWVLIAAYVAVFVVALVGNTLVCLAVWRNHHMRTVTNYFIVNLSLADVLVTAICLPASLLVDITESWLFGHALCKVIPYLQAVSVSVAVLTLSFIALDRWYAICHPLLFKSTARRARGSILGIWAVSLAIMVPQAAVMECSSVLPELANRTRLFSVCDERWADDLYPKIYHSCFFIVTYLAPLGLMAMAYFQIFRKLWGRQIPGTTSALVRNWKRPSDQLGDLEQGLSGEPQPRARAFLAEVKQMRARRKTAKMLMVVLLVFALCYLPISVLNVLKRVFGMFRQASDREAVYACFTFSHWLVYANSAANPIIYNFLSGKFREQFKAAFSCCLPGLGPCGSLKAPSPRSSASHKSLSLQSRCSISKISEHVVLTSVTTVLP
# CHO-K1 Ca PAM = nonselective activator or artifact in parental CHO-K1 calcium assay; AID 602247; 360,000 compounds, 0.02% hits; ATP EC20, Fluo-8 calcium fluorescence; 0% at ATP EC20, 100% at ATP max; activation, % at 3 µM;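 active = activation above the run cutoff, the mean activation of all test compounds plus 3 SD, cut at about 40% in these data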;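 note: peak over basal fluorescence ratio in a 140 s read after ATP addition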
# OX1R antag-2 = human HCRTR1 antagonism. CHO/OX1R cells, Fluo-8 calcium fluorescence, orexin A. O43613. inhibition, % at 5 µM. 330,000 compounds, 0.43% hits;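 active = inhibition above its plate's threshold, mean inhibition of all tested compounds on the plate plus 3 SD, cut at about 37% in these data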;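 note: 0% = orexin A challenge wells and 100% = SB-334867-A antagonist wells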
# CHO parental Ca = counter-screen for OX1R antagonists: effect in parental CHO cells; parental CHO-K1, ATP-induced calcium, Fluo-8 fluorescence; inhibition, % at 5.6 µM; 330,000 compounds, 0.63% hits; AID 463079;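 active = inhibition above that plate's mean sample inhibition plus 3 SD, cut at about 26% in these data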;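 note: 0% = ATP-challenged DMSO wells and 100% = DMSO wells without ATP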
#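 Material: parental CHO cells / Compound: single nominal dose of 5.6 µM per compound / Signal: Fluo-8 fluorescence / Replicates: singlicate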
# OX1R Ca confirm = confirmation of human orexin 1 receptor antagonists | CHO/OX1R cells, orexin A calcium Fluo-8 fluorescence | inhibition, % at 5 µM | 1,100 compounds, 38% hits | shares compounds with OX1R antag-2; in the data active = inhibition above about 29%;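 note: 0% = agonist challenge alone and 100% = reference antagonist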
# CHO Ca counter = signal in parental CHO cells, OX1R antagonist counter-screen | shares compounds with OX1R antag-2 | parental CHO-K1, ATP-induced calcium, Fluo-8 fluorescence | inhibition, % at 5.6 µM | 1,100 compounds, 9.3% hits | AID 492965;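 active = inhibition above a per-plate limit, the mean inhibition of that plate's test compounds plus 3 SD, cut at about 25% in these data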;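 note: 0% = ATP challenge with DMSO and 100% = DMSO without ATP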
# OX1R HTRF conf = confirmation of human orexin 1 receptor antagonists, HTRF format; inhibition, % at 6.6 µM; shares compounds with OX1R antag-1; OX1R-expressing cells, HTRF antagonist assay; 1,800 compounds, 49% hits; in the data active = inhibition above about 55%;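 note: CHO cells expressing OX1R stimulated with orexin A at about EC80; 0% = agonist challenge alone and 100% = reference antagonist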
# CHO-K1 HTRF cnt = signal in parental CHO-K1 cells, OX1R antagonist counter-screen; shares compounds with OX1R antag-1; HTRF counterscreen; inhibition, % at 6.6 µM; 1,800 compounds, 48% hits; AID 493232; in the data active = inhibition above about 17%;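 note: 0% = agonist challenge with vehicle and 100% = vehicle alone without agonist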
# * hit, by the source's call; nt = no result given. Compounds with a hit are over-represented: about 2.9% of the library has one in this group of screens.
SMILES,CHO-K1 Ca antag,M1 ag parental,OX1R antag-1,CHO-K1 Ca PAM,OX1R antag-2,CHO parental Ca,OX1R Ca confirm,CHO Ca counter,OX1R HTRF conf,CHO-K1 HTRF cnt
COc1ccccc1N(CC(=O)NCCSCc1cccc(C)c1)S(=O)(=O)c1ccccc1,12,3,70*,-7,32,3,41*,-15,78*,-2
c1ccc(-c2nccc(-c3ccc4c(c3)OCO4)n2)cc1,-8,0,90*,8,33,-9,13,17,84*,8
CCc1cc2c(SCC(=O)N(CC)c3c(N)n(Cc4ccccc4)c(=O)[nH]c3=O)ncnc2s1,-10,1,84*,18,40,-16,48*,-9,93*,1
CCC(=O)c1ccc(OCC(O)CNCc2ccc(F)cc2)cc1 (stereo not drawn),-4,5,3,21,-24,-6,nt,nt,nt,nt
Cc1cc(C(=O)NCc2cccc(Cl)c2)c2ccccc2n1,-10,2,87*,0,26,-11,31*,-3,67*,1
CCN(CC)S(=O)(=O)c1ccc2oc(C(=O)NCc3ccc(F)cc3)c(C)c2c1,-11,3,13,11,25,20,0,-5,nt,nt
COc1ccc(NS(=O)(=O)c2cccc(C(=O)NNC(=O)c3ccc(Br)o3)c2)cc1,2,1,21,10,-13,-4,nt,nt,nt,nt
Cc1cccc(NC(=O)NNC(=O)c2cc(-c3ccccc3Cl)nc3ccccc23)c1,-6,3,83*,2,44*,-18,38*,6,92*,4
CCOc1ccc2nc(NC(=O)C3CCCN(S(=O)(=O)c4cccs4)C3)sc2c1 (stereo not drawn),-5,0,84*,12,52*,-15,36*,-9,62*,8
Cc1ccccc1NC(=O)C1CCCN1S(=O)(=O)c1ccccc1C(F)(F)F (stereo not drawn),-9,2,81*,14,66*,-15,55*,-8,94*,-1
O=C(C1CC(=O)N(c2ccccc2F)C1)N1CCOCC1 (stereo not drawn),-7,0,-5,-6,7,1,nt,nt,nt,nt
COc1ccc(-c2[nH]ncc2N=Nc2ccccc2)cc1,5,0,98*,6,28,5,25,2,45,13
NC(=O)CSc1nc2ccccc2n1-c1ccccc1,-10,4,9,17,-12,-14,nt,nt,nt,nt
O=S(=O)(c1ccc2c(c1)C(O)c1ccccc1CC2)C(F)(F)F (stereo not drawn),9,4,34*,-21,52*,13,20,17,34,1
O=C(O)c1nc(NCCc2ccccc2)ncc1Cl,-6,-1,16,-3,-1,2,nt,nt,nt,nt
CCOC(=O)c1ccc(Nc2cnc3ccccc3n2)cc1,-11,1,62*,5,46*,-7,23,-5,50,0
O=C(CN1C(=O)CCSc2ccc(S(=O)(=O)N3CCCC3)cc21)NCc1ccccc1Cl,-10,1,5,14,-39,-25,nt,nt,nt,nt
O=S(=O)(Nc1ccc(S(=O)(=O)Nc2ccccc2)cc1)c1ccccc1,-14,2,5,33,36,11,8,-1,nt,nt
CCn1c(Cn2nnc(-c3ccccc3)n2)nnc1SCC(=O)Nc1ccccc1,5,1,50*,-6,44,-17,24,-2,56*,6
CC(=O)Nc1ccc(NC(=O)Nc2cccc(Cl)c2)cc1,-6,2,-2,7,-24,-5,nt,nt,nt,nt
COc1cc(Cl)c(C)cc1NC(=O)c1cccc(OC)c1OC,-1,0,70*,3,22,-22,7,-3,82*,13
S=C(NCCc1ccccc1)NCCN1CCOCC1,-3,0,6,3,-16,5,nt,nt,nt,nt
CCc1cccc(NC(=O)C2CCN(S(=O)(=O)c3ccc4c(c3)CC(C)N4C(C)=O)CC2)c1 (stereo not drawn),5,6,16,4,-17,14,nt,nt,nt,nt
c1coc(CNc2nc3nonc3nc2NCc2ccco2)c1,2,7,73*,5,35,25,-3,-7,28,-15
CN(N)C(=S)Nc1ccc(Cl)cc1,-10,1,16,6,-12,-3,nt,nt,nt,nt
SMILES,CHO-K1 Ca antag,M1 ag parental,OX1R antag-1,CHO-K1 Ca PAM,OX1R antag-2,CHO parental Ca,OX1R Ca confirm,CHO Ca counter,OX1R HTRF conf,CHO-K1 HTRF cnt
CCc1cccc(NC(=O)C2CCCN2S(=O)(=O)c2cccc3cccnc23)c1 (stereo not drawn),4,0,89*,-7,87*,-30,50*,-9,85*,5
COC(=O)c1ccc(NC(=S)NNC(=O)c2ccccc2)cc1,-8,0,7,-9,28,-10,4,7,nt,nt
CC1(C(=O)OCC(=O)Nc2ccc(S(=O)(=O)N3CCOCC3)cc2)CC1(Cl)Cl (stereo not drawn),-8,3,8,3,5,-3,nt,nt,nt,nt
COc1cccc(NC(=O)CN(C)C(=O)c2ccccc2-c2nc3ccccc3s2)c1,-14,2,100*,-1,17,-37,17,-5,88*,5
CCOc1ccc(CCNc2nc3ccccc3n3c(C)nnc23)cc1OCC,2,0,6,-14,-13,-3,nt,nt,nt,nt
COc1ccc(OC)c(NC(=O)c2cc3ccccc3o2)c1,10,0,85*,-4,41*,-7,0,-7,52,12
O=C(NCCCN1CCOCC1)C1CCN(S(=O)(=O)c2cccc(C(F)(F)F)c2)CC1,-19,1,5,15,-20,-14,nt,nt,nt,nt
Cc1ccc(OS(=O)(=O)c2ccc(N3C(=O)CCC3=O)cc2)cc1,2,4,10,-3,-17,-7,nt,nt,nt,nt
COc1ccc(N(CC(=O)Nc2ccc(OC)c(OC)c2)S(=O)(=O)c2ccccc2)cc1Cl,-2,1,6,-9,-33,-16,nt,nt,nt,nt
CCN(CC)P(=O)(Nc1cccc(C(F)(F)F)c1)c1ccc(N(C)C)cc1NC(=O)c1ccco1 (stereo not drawn),-10,-1,82*,4,87*,-13,64*,-9,86*,-16

# Compound activity from PubChem BioAssay.
